Compound activity deposited in PubChem by Columbia University Molecular Screening Center.
Insulin prom act: TRM-6 insulin promoter activation; TRM-6 cells, insulin promoter eGFP reporter, imaging; plate-scaled: unstimulated 0, stimulated control 100; activation, % at 2 µM; 0.81% of 130,000 active;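 active means activation at 2 µM above a set limit, confirmed on inspection of the cell images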;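 further: share of cells whose green reporter signal exceeds an intensity cutoff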
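System: human fetal islet-derived TRM-6 cells with tamoxifen-inducible insulin promoter–eGFP reporter; input: seeding density of 1,000 cells per well; buffer or medium: Low-glucose (5.5 mM) medium with tamoxifen; incubation: compound exposure 48 h, 37 °C; measured by: high-content imaging of fixed cells with Hoechst nuclear stain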
Large screens that a line does not name were inactive. The entries come from a sample that favours hits as a whole.

CCOc1ccccc1-n1c(SCC(=O)NC2CCCC2)nnc1-c1ccoc1C	none
O=C1CC(C2CCCO2)C(=O)N1c1ccccc1 (configuration not stated)	none
O=[N+]([O-])c1ccc(N2N=C(c3ccco3)CC2c2ccccc2)cc1 (configuration not stated)	none
O=C(Cn1nnc(-c2ccc(CN3CCOCC3)cc2)n1)N(c1ccccc1)c1ccccc1	none
CCN(CC)c1nc(C)nc2c1cnn2CCc1ccccc1	none
CCc1cccc2cc3c(N)c(C(=O)Nc4ccc(S(=O)(=O)N5CCCC5)cc4)sc3nc12	Insulin prom act 203
O=C(Cc1cccs1)Nc1ccc(S(=O)(=O)N2CCCCC2)cc1	none
O=[N+]([O-])c1ccc(-c2ccc(/C=N/Nc3nc(N4CCCCC4)nc(N4CCCCC4)n3)o2)cc1	Insulin prom act 614
Cc1cc(NC(=O)c2ccc3c(c2)OCO3)no1	none
Cn1c(Cn2c(=O)sc3ccccc32)nnc1SCC(=O)NCCc1ccccc1	none
CCN(CC)CCOc1cccc(C(C)C)c1	none
COc1ccc(CCNC(=O)CCc2ccc(S(=O)(=O)NCC(C)C)cc2)cc1	none
Cc1cc2cc(C=C(C#N)C#N)c(Cl)nc2cc1C	none
OC(CNCC1CCCO1)Cn1c2ccc(Cl)cc2c2cc(Cl)ccc21 (configuration not stated)	Insulin prom act 89
O=C(N/N=C/c1cccs1)[C@H]1C[C@@H]1c1ccccc1	none
O=C(/C=C/c1cccc([N+](=O)[O-])c1)NCCN1CCOCC1	none
COc1ccc(N(CC(=O)N2CCN(Cc3ccc4c(c3)OCO4)CC2)S(C)(=O)=O)cc1OC	none
COc1ccccc1NC(=O)CSc1nnc(-c2ccncc2)o1	none
O/C(=C\c1ccc2ccccc2n1)c1ccc(O)cc1O	none
CCC1=NN(C(=O)c2cccnc2)C(O)(C(F)(F)F)C1 (configuration not stated)	none
COC(=O)c1ccc(Oc2nc(Nc3ccccc3)nc(N(C)C)n2)cc1	Insulin prom act 585
CCOC(=O)c1sc2nc(C)c3c(c2c1N)CC(C)(C)OC3	none
CC(C)CNC(=O)NC(=O)COC(=O)c1cc(F)cc(F)c1	Insulin prom act 333
COc1ccc(CCNC(=O)c2ccc3c(SCC(=O)O)c4c(nc3c2)CCCC4)cc1OC	none
CCOc1ccc(C(=O)N(Cc2ccc(OC)cc2)Cc2cc3cc(OC)ccc3[nH]c2=O)cc1	none
Cc1ccnc(NC(=O)c2cccc(NS(=O)(=O)c3ccccc3C)c2)c1	none
N#Cc1c(N)nc2c(c1-c1ccncc1)CCCCCC2	Insulin prom act 450
CCOC(=O)CSc1nc2ccccc2c(=O)n1CCN1CCOCC1	none
O=C(CON=C1c2ccccc2-c2ccccc21)NC12CC3CC(CC(C3)C1)C2	none
Cc1nn2c(-c3cccc(NC(=O)c4ccco4)c3)nnc2c2ccccc12	none
CC(C)CCNC(=O)NC(=O)COC(=O)C1=COCCO1	none
O=C(CSCc1ccc(Cl)cc1)NCC1CCCO1 (configuration not stated)	none
CC(C)Cc1ccc(/C=C/C(=O)N2CCCCC2)cc1	none
CNS(=O)(=O)c1ccc(OC)c(-c2nnc3c4ccccc4c(C)nn23)c1	none
Cc1c(OCc2nn[nH]n2)ccc2c3c(c(=O)oc12)CCCC3	none
Cn1c(=O)c2c(nc(SCC(=O)NCc3ccc4c(c3)OCO4)n2Cc2ccc(Cl)cc2)n(C)c1=O	none
Cc1c(C)c(C)c(S(=O)(=O)N2CCNCC2)c(C)c1C	none
CCN1/C(=C/c2ccc3cc(C)ccc3[n+]2C)Sc2ccc3sccc3c21	Insulin prom act 376
C(#Cc1ccccc1)C[N+]1(CC#Cc2ccccc2)CCCC1	none
O=S(=O)(c1ccccc1)N1CCN=C1SCc1ccccc1	none
COc1ccc(NC(=O)CCc2nc3ccccc3[nH]2)cc1	none
CCN(CC)S(=O)(=O)c1cccc(C(=O)Nc2sc3c(c2C(N)=O)CCCC3)c1	none
CC(C)CNC(=O)c1cccc(NC(=O)C2CCCO2)c1 (configuration not stated)	Insulin prom act 438
CCOC(=O)c1c(C)oc2cc3c(C(=O)OCC)c(C)oc3cc12	none
CC1(C)Cc2c(ccc3ccccc23)C(NNC(=O)c2cccnc2)=N1	none
CCc1nc2ccc(C(=O)O)cc2nc1CC	none
O=C(N1CCOCC1)N(CCN1CCOCC1)Cc1cccc(Cl)c1	none
CN(C)S(=O)(=O)c1ccc(C(=O)OCCn2cnc3c2c(=O)n(C)c(=O)n3C)cc1	none
COC(=O)C(NC(=O)CNS(=O)(=O)c1ccc(Br)cc1)c1ccccc1 (configuration not stated)	Insulin prom act 275
Cc1nn2c(-c3ccccc3)nnc2c2ccccc12	Insulin prom act 450
CN(Cc1ccccc1)Cc1nc2c([nH]1)c(=O)n(C)c(=O)n2C	Insulin prom act 105
COc1ccc(NC(=O)CN2c3cccc4cccc(c34)S2(=O)=O)cc1	none
COc1ccc(NS(=O)(=O)c2ccc(O)c(NC(=O)c3cc4c(C)nn(-c5ccc(F)cc5)c4s3)c2)cc1	none
Cc1ccc2nc(COc3ccc(Cl)cc3)cc(=O)n2c1	none
O=C(Cc1ccccc1)NCC1CCCO1 (configuration not stated)	none
Clc1ccc(-c2nnnn2-c2ccc(Cl)c(Cl)c2)cc1Cl	none
Cc1cc(NC(=O)c2cnn3c(C(F)F)cc(-c4ccccc4)nc23)no1	none
N#CC1=C(N)OC2=C(C(=O)CCC2)C1c1ccc(OC(=O)N2CCOCC2)cc1 (configuration not stated)	none
c1ccc(CN2CCOCC2)cc1	none
Cc1noc(NS(=O)(=O)c2ccc(NC(=O)CSc3n[nH]c(-c4ccccc4)n3)cc2)c1C	Insulin prom act 154
Cc1ccccc1Oc1cc(-n2ncc(Cl)c(Cl)c2=O)ncn1	Insulin prom act 270.4
CC(=O)N/C(=C/c1ccc2c(c1)OCO2)C(=O)NCC(=O)O	none
Cc1ccc(NC(=O)CCn2nc([N+](=O)[O-])cc2C)nc1	none
Cc1cc(C)n(CC(O)CN2c3ccccc3Sc3ccccc32)n1 (configuration not stated)	Insulin prom act 209.1
COc1ccc(-c2csc(-c3cc4ccccc4oc3=N)n2)cc1	none
Nc1nonc1C(=O)NCCNS(=O)(=O)c1ccc(F)cc1	none
O=C(COc1ccccc1)N1CCc2ccccc21	none
COc1ccc(N(C(=O)c2ccco2)S(=O)(=O)c2cccs2)cc1	none
CCOc1ccc(NS(=O)(=O)c2ccc(OC)c(NC(=O)c3ccc4c(c3)OCCO4)c2)cc1	none
O=C(c1c[nH]c2ccc(S(=O)(=O)N3CCC4(CC3)OCCO4)cc2c1=O)N1CCOCC1	none
COc1ccc([N+](=O)[O-])cc1NC(=O)CSc1nc(C)c(C)c(C)n1	none
Oc1ccc(CN2CCN(Cc3ccccc3)CC2)c2cccnc12	none
CCOC(=O)N1CCC(=NNc2ccnc3cc(Cl)ccc23)CC1	Insulin prom act 558
CC(=O)COC(=O)c1cccc(N2C(=O)C3C4C=CC(C4)C3C2=O)c1 (configuration not stated)	none
COc1ccc(C(=O)NC(=O)COC(=O)C2COc3ccccc3O2)cc1 (configuration not stated)	none
CCCCCCOC(=O)Nc1ccc(S(=O)(=O)Nc2cccc([N+](=O)[O-])c2)cc1	none
Clc1ccc(-n2ncc3c(NCC4CCCO4)ncnc32)cc1 (configuration not stated)	none
Cn1c(=O)oc2cc(S(=O)(=O)NCCC(=O)N3CCc4ccccc4C3)ccc21	none
O=[N+]([O-])c1cccc(/C=N/Nc2nc(N3CCCCC3)nc(N3CCCCC3)n2)c1	none
Cn1ccnc1SCC(=O)Nc1cccc(S(=O)(=O)N2CCCCCC2)c1	none
Cc1nn(C)c(C)c1/C=N/N=C1\CCC2C3CCc4cc(O)ccc4C3CCC12C (configuration not stated)	Insulin prom act 91
